Bioassay records (PubChem BioAssay)
A selection: hits, their analogues and other compounds. The true share with any hit is near 3.7%.
KCNK9 block = inhibitors of human KCNK9 two-pore domain potassium channel | HEK293 KCNK9, FluxOR thallium flux fluorescence; active compounds read low | B-score at 10 µM | 310,000 compounds, 1.2% hits;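 active = ratio B-score over 3 SD below the library mean, with starting fluorescence within 5 SD of its mean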;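 also: negative B-score means less thallium flux so channel inhibition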
KCNK3 inh = human KCNK3 channel inhibition, primary screen; CHO-KCNK3 thallium flux, FluxOR fluorescence; active compounds read low; 340,000 compounds, 0.84% hits; AID 602410; B-score at 10 µM;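 active = B-score under library mean minus 4 SD, starting fluorescence ratio at most library mean plus 5 SD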;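 also: more negative B-score means stronger inhibition of thallium flux through KCNK3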
Target sequence (O14649 whole entry, looked up): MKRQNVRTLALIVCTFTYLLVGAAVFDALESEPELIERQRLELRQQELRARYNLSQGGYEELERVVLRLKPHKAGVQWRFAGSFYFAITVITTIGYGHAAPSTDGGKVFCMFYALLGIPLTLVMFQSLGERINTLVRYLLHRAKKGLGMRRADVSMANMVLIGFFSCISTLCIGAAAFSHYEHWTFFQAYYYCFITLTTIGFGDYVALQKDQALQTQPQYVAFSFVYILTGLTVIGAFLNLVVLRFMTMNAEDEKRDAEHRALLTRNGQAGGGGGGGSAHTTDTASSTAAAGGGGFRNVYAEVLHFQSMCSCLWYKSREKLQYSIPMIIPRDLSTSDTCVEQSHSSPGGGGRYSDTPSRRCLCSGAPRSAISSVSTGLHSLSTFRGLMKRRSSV
KCNQ1 inh = blocks the human KCNQ1 potassium channel; P51787; CHO-K1 KCNQ1, FluxOR thallium flux fluorescence; active compounds read high; B-score at 10 µM; 310,000 compounds, 1.3% hits; AID 2642;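 active = compounds whose thallium flux B-score, printed positive for inhibition, exceeds three library SD while starting fluorescence stays within three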;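 also: channel opened by potassium depolarization with thallium stimulus after 20 min compound exposure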
Kir21 block = inhibitors of mouse Kir2.1 inward-rectifier potassium channel; P35561; HEK293-Kir2.1, FluxOR thallium flux fluorescence; active compounds read low; B-score at 10 µM; 310,000 compounds, 0.85% hits;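 active = fluorescence ratio B-score at or below minus 3 SD of library scores, with starting-brightness B-score within 2 SD, cut at about -4.2 in these data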;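 also: channel flux triggered by added potassium and thallium sulfate stimulus; B-score of peak minus minimum fluorescence over baseline after thallium stimulus; more negative B-score means stronger Kir2.1 block with less thallium influx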
hERG rescue = shields human hERG channel from block by proarrhythmic agents; Q12809; CHO-hERG, FluxOR thallium flux, dofetilide IC70 present; activation (rescue from dofetilide block), less the hit threshold, % at 10 µM; 310,000 compounds, 0.51% hits;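 active = activation above the mean of controls blocked by dofetilide plus 5 SD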;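 also: thallium influx through hERG after potassium depolarization seen as dye fluorescence rise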
KCNQ1 act = potentiators or activators of human KCNQ1 potassium channel. P51787. CHO-K1 KCNQ1, thallium flux FluxOR fluorescence; active compounds read high. B-score at 10 µM. 310,000 compounds, 0.35% hits;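 active = fluorescence ratio B-score, a plate-corrected score, at least three library SD, with initial intensity B-score within 5 SD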
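Material: CHO-K1 cells stably expressing KCNQ1. Medium: assay buffer for compound exposure, DMSO matched across wells. Reagent: K+/Tl+ depolarizing stimulus. Compound dosing: single-concentration screen. Times: 37 °C overnight plating, 90-min dark dye load, 20-min compound pretreatment. Technique: FluxOR Tl+ flux fluorescence.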
Each line names hits and unclear results; the compound was inactive in the other large screens.

COc1cccc(/C=N/Nc2ccc(C(=O)O)cc2)c1O	hERG rescue 5.5
COc1cc(C2c3cc4c(cc3CC3COC(=O)N32)OCO4)cc(OC)c1OC (centres undefined)	none (no result: KCNK9 block, KCNQ1 inh, Kir21 block, hERG rescue, KCNQ1 act)
Cc1nn(CCc2nn[nH]n2)c2nc(-c3ccc(C4CCCCC4)cc3)cc(C(F)(F)F)c12	KCNQ1 act 50
COc1ccc(NC(=O)CN2CCOCC2)cc1	hERG rescue 7.0
COc1cc(C)ccc1OCC(=O)Nc1ccc2c(c1)OCO2	none (no result: KCNK9 block, KCNQ1 inh, Kir21 block, hERG rescue, KCNQ1 act)
CCOC(=O)COc1ccc(S(=O)(=O)NCCC2=CCCCC2)cc1	none
Cc1ccc(Nc2nc(N)c3ccccc3n2)cc1Cl	Kir21 block -13
O=C(CNC(=O)N1CC(=O)Nc2ccccc21)NCc1ccc(Cl)cc1	none
COc1ccc(N)c2c1C(=O)c1ccccc1C2=O	none
CN(CC(=O)Nc1ccccc1F)Cc1cccs1	none
COC(=O)c1c(NC(=O)Cn2nc(C(F)F)cc2C(F)F)sc(C)c1C	none
Cc1ccc(-c2nc3ccccc3o2)cc1NC(=O)Cc1cccs1	none
COc1ccc(CCN2CC34C=CC(O3)C(C(=O)NCc3ccccc3Cl)C4C2=O)cc1OC (centres undefined)	hERG rescue 4.7
CC(C)(C)C(=O)N1CCCC1C(=O)O (centres undefined)	hERG rescue 4.9
O=C(Nc1cccc([N+](=O)[O-])c1)NC1CCS(=O)(=O)C1 (centres undefined)	KCNQ1 inh 10
Cc1cc(/C=N/n2c(COc3ccccc3)nc3ccccc3c2=O)c(O)c([N+](=O)[O-])c1	KCNQ1 inh 13
CCCCC(=O)Nc1nc(C)c(-c2csc(Nc3cc(Cl)ccc3OC)n2)s1	KCNK9 block -7.5, KCNQ1 inh 7
O=C(O)C(c1ccccc1)C1(O)CC2CCC1C2 (centres undefined)	none (no result: KCNK9 block, KCNQ1 inh, Kir21 block, hERG rescue, KCNQ1 act)
COc1ccccc1C1CC(c2cccc(NS(C)(=O)=O)c2)=NN1S(=O)(=O)c1ccccc1 (centres undefined)	none
Cc1nnnn1CC(=O)Nc1ccccc1[N+](=O)[O-]	none
COc1ccc(C)cc1S(=O)(=O)N1CCc2ccccc2C1	Kir21 block -4.26
COc1ccc(N2CCN(S(=O)(=O)c3ccc4c(c3)CCCC4)CC2)c([N+](=O)[O-])c1	KCNQ1 inh 7
Cn1cc([N+](=O)[O-])c(C(=O)N/N=C/c2ccccc2)n1	hERG rescue 4.7
CC(=O)Nc1ccc2oc(-c3ccccc3Br)nc2c1	none
Cn1c(COc2ccccc2)nnc1SCC(=O)NNC(=O)C1CCCCC1	none
CCOC(=O)c1c(-c2ccc(C)o2)csc1NC(=O)COC(=O)c1cccs1	KCNK9 block -6.7
COC(=O)c1cc2occc2n1Cc1cccc(C)c1	none
O=C(N=C1c2ccccc2CN1c1ccc(F)c(Cl)c1)c1cccnc1Cl	KCNK9 block -11 (no result: KCNK3 inh)
Cc1cccc(CCN=c2c([N+](=O)[O-])nn(-c3ccccc3)n2O)c1	Kir21 block -4.26
O=C1c2cc(N3CCCC3)c([N+](=O)[O-])cc2C(=O)N1c1ccccc1	none
Cc1ccccc1OCC(=O)Nc1ccccc1N1CCOCC1	Kir21 block -7.86
CC(=O)Nc1nc2c(F)cccc2s1	KCNQ1 act 18
CC(Sc1nnc2ccccn12)C(=O)Nc1ccc(Cl)cn1 (centres undefined)	none
O=C(Nc1nc2c(Br)cc(Br)cc2c(=O)s1)C1CCC1	hERG rescue 5.9
CCN(CC)c1ccc(NC(=O)COC(=O)/C=C/c2nc3ccccc3s2)cc1	none
O=C(Cc1cccc2ccccc12)Nc1ccc(Br)cc1C(=O)O	KCNQ1 inh 10
CC(C)CC(=O)/C(=C/c1ccc(N(C)C)cc1)n1cncn1	none
CCCCC1(Cc2ccc([N+](=O)[O-])cc2)C(=O)N(c2ccccc2)N(c2ccccc2)C1=O	KCNQ1 inh 8
COCCNC(=O)C12CC3CC(C1)CC(c1ccccc1)(C3)C2	none
COCCCn1c(=O)c2ccccc2n(Cc2ccc(C)cc2)c1=O	KCNK9 block -7.7
CCc1ccc(/C=C2\Oc3c(ccc(O)c3CN3CCN(CCO)CC3)C2=O)cc1	KCNQ1 inh 11
CN(Cc1c(C(=O)N/N=C/c2cccc(Cl)c2)nnn1-c1nonc1N)c1ccccc1	none
Cc1ccc(S(=O)(=O)CCc2nc3ccccc3s2)cc1C	none
COc1ccccc1C(=O)n1nc(-c2ccccc2)nc1NCc1ccco1	KCNK9 block -7.72
O=C(NCc1ccco1)c1sc(=S)n2c1[nH]c(=O)c1ccccc12	KCNQ1 inh 7
COc1ccc(C(=O)C2CCCN(Cc3ccc4nonc4c3)C2)cc1OC (centres undefined)	none
CC(C)=CCC/C(C)=C/CC(C)(C)CNCCN1CCNCC1	Kir21 block -8.2 (no result: KCNK3 inh)
COc1ccc(NC2=C(C(C)=O)C(c3ccc(N(C)C)cc3)C(C(C)=O)C(C)(O)C2)cc1 (centres undefined)	none
COc1cc2c(cc1OC)CN(c1ccc3ccccc3n1)CC2	Kir21 block -11.1
COc1ccc(C2=NNC(c3cc(Cl)cc4c3OCOC4)C2)c(O)c1 (centres undefined)	none (no result: KCNK3 inh)
O=C(Nc1ccccc1)c1ccccc1OS(=O)(=O)c1ccccc1	none
CCOC(=O)C1=C(C)N=c2s/c(=C/c3cccc([N+](=O)[O-])c3O)c(=O)n2C1c1cc(OC)c(OC)c(OC)c1 (centres undefined)	KCNQ1 inh 8
COc1cc(CNCCCN2CCOCC2)ccc1OCC(=O)NC(C)(C)C	none
CCOC(=O)c1cc2c(=O)n3cccc(C)c3nc2n(Cc2ccco2)c1=NC(=O)c1cccnc1	none (no result: KCNK9 block, KCNQ1 inh, Kir21 block, hERG rescue, KCNQ1 act)
CCOC(=O)C(CCCCOc1cccc(CC)c1)C(=O)OCC	none
COc1cc(CNCCc2ccccc2)cc(Br)c1OCC(=O)Nc1ccccc1C	KCNQ1 inh 9, Kir21 block -10.8
O=C(Nc1cccc2cccnc12)c1ccc(Cl)cc1Cl	none
Oc1ccccc1Nc1nc(NCC2CCCO2)c2ccccc2n1 (centres undefined)	Kir21 block -11.5
CCNc1nc(NC(C)C)nc(N(C#N)Cc2ccccc2)n1	KCNK9 block -7.32
CCOC(=O)c1cc(CC)sc1NC(=O)Cc1ccsc1	KCNK3 inh -9
Cc1nnc(SCC(=O)N(C)c2ccccc2)n1-n1cccc1	none
O=C(CSc1nc2ccccc2c(=O)n1CC1CCCO1)Nc1ccccc1 (centres undefined)	none
CN(C)S(=O)(=O)c1cccc(NC(=S)Nc2cc(Cl)cc(Cl)c2)c1	KCNQ1 inh 7
COc1ccc(NC(C)(C)c2nnnn2-c2c(C)cccc2C)cc1	none
O=C(N/N=C/c1ccc(OC(F)F)cc1)c1cccc(S(=O)(=O)N2CCOCC2)c1	none
